Data set [1] addresses T1, Human immunodeficiency virus type 1 integrase (Human immunodeficiency virus 1, UniProt Q7ZJM1).
For data set [2], the target named is T1, Human immunodeficiency virus type 1 integrase. This is another data set of the same source.
The target in data set [3] is Human immunodeficiency virus type 1 reverse transcriptase (Human immunodeficiency virus 1) (UniProt Q72547). In words: Inhibition of RNase H function of HIV1 reverse transcriptase using DNA/RNA hybrid as substrate at 10 uM by fluorescence spectrometer analysis. The essentials:
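RNase H activity of HIV-1 RT was measured with an RNA/DNA hybrid substrate at 250 nM final, with 150–800 ng RT, in 50 mM Tris-HCl pH 8.0, 60 mM KCl, 10 mM MgCl2 and 1% DMSO, against DMSO-only wells. Fluorescence (ex 485/em 520 nm) was read each minute over 10 min at 37 °C. Percent inhibition at 10 μM = 100(v0−vi)/v0 from initial rates, run in triplicate.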

Data set [4] concerns Human immunodeficiency virus 1. The experiment in a line: Antiviral activity against HIV-1 3B infected in human HeLa-CD4-LTR-beta-gal cells assessed as inhibition of viral replication by SpectraMax GEMINI-XS plate reader analysis. The settings on record: Human immunodeficiency virus 1, 3B. The data set is classed as functional, organism-based. The essentials:
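HeLa-CD4-LTR-β-gal cells kept in DMEM, 10% serum, 0.5 mg/mL G418; seeded 10000 cells/well the day before. Drug 3-fold serially diluted over six points on cells (top 50 μM), then fresh medium or concentrated HIV-1(IIIB) supernatant added.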

The subject of another data set is HeLa. In words: Cytotoxicity against human HeLa-CD4-LTR-beta-gal cells after 24 hrs by ATPlite reagent based luminescence analysis. The data set is classed as cell-based. A general note: ATP-based viability assays read luminescence as a measure of living cells.
The nature of data set [5]: Selectivity index, ratio of CC50 for human HeLa-CD4-LTR-beta-gal cells to EC50 for HIV-1 3B infected in human HeLa-CD4-LTR-beta-gal cells. The data set is classed as toxicity. The conditions noted are these: read-out: Ratio CC50/EC50.

The structures appear in SMILES notation. Where only a bound is given, the exact number is not on record here.

T1 sequence (Q7ZJM1 whole entry): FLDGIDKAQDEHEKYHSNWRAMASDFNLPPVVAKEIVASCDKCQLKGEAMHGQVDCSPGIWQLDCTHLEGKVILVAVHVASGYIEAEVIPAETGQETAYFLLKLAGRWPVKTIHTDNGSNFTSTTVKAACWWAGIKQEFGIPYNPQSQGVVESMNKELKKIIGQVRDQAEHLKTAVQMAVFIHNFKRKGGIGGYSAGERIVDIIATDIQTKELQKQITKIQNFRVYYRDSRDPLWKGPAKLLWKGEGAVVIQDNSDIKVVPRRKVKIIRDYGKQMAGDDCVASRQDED

The IC50 is the concentration needed to halve the response being measured. In general, inhibition refers to the drop in the measured response relative to a control, in per cent. The term EC50 denotes the midpoint of the concentration-response curve. One may read the CC50 as the concentration that lowers cell viability or growth by half. As for `CCOC(=O)/C(O)=C/C(=O)c1cn(Cc2c(F)cccc2F)c2ccccc2c1=O`, the IC50 in data set [1] is more than 12.3 µM; in data set [2], 0.25 µM. Moreover, the inhibition in data set [3] came out at 4.1%. The EC50 in data set [4] is less than 0.2 µM. This compound came in with a CC50 with HeLa of more than 50 µM. Further, in data set [5], the selectivity ratio was more than 250.

As for `COc1cc2c(cc1Cc1cccc(Cl)c1F)c(=O)c(C(=O)O)cn2[C@H](CO)C(C)C`, the EC50 in data set [4] is 0.0142 µM. The same compound came in with a CC50 in the data set with HeLa of more than 50 µM.

Turning to `CCOC(=O)/C(O)=C/C(=O)c1cn(Cc2ccc(O)cc2)c2ccccc2c1=O`, the results for the IC50 in data set [1] and in data set [2] were more than 333 µM and 1.4 µM, respectively. Moreover, in data set [3], the inhibition is 26%. Also, the EC50 in data set [4] was determined as 30.9 µM. This compound also displayed a CC50 with HeLa of more than 50 µM. In addition, the selectivity ratio in data set [5] was more than 1.6.

In the case of `CCOC(=O)/C(O)=C/C(=O)c1cn(Cc2ccccc2F)c2ccccc2c1=O`, the IC50 was found to be 125 µM in data set [1] and 0.28 µM in data set [2]. Also, the inhibition in data set [3] turned out to be 2.8%. Moreover, the EC50 in data set [4] came out at 1.5 µM. In the data set with HeLa, the CC50 was more than 50 µM. The selectivity ratio in data set [5] is more than 33.4.

Turning to `O=C(O)/C(O)=C/C(=O)c1cn(Cc2ccc3ccccc3n2)c2ccccc2c1=O`, the IC50 in data set [1] stood at 70 µM; in data set [2], 0.4 µM. The inhibition in data set [3] is 16.4%. Besides, in data set [4], the EC50 was more than 50 µM.

Take `CCOC(=O)/C(O)=C/C(=O)c1cn(CCCCc2ccccc2)c2ccccc2c1=O`: the concentration for half-maximal inhibition (IC50) in data set [1] is more than 333 µM; in data set [2], 120 µM. Also, in data set [3], the inhibition worked out at 19.4%. For the same compound, the concentration giving a half-maximal response (EC50) in data set [4] is more than 50 µM.

Consider `CCOC(=O)/C(O)=C/C(=O)c1cn(Cc2ccccc2)c2ccccc2c1=O`, for which the half-inhibitory concentration (IC50) in data set [1] is more than 1000 µM; in data set [2] it was 0.7 µM. Moreover, the inhibition in data set [3] is -3.3%. For the same compound, the concentration for a half-maximal effect (EC50) in data set [4] came to 1 µM. In addition, the half-maximal cytotoxic concentration (CC50) in the data set with HeLa is more than 50 µM. Moreover, in data set [5], the selectivity ratio is more than 50.

With `CCOC(=O)/C(O)=C/C(=O)c1cn(Cc2ccc(OC)cc2)c2ccccc2c1=O`, the IC50 in data set [1] and in data set [2] was more than 37 µM each time. The inhibition in data set [3] came out at 10%. Besides, the 50% effective concentration (EC50) in data set [4] was more than 50 µM.

For the compound `CCOC(=O)/C(O)=C/C(=O)c1cn(Cc2cc(F)ccc2F)c2ccccc2c1=O`, 3.7 µM corresponded to half-maximal inhibition in data set [2] (IC50). The inhibition in data set [3] turned out to be 30%. Further, the EC50 in data set [4] is more than 50 µM.

As to `CCOC(=O)/C(O)=C/C(=O)c1cn(Cc2ccc(F)c(F)c2)c2ccccc2c1=O`, in data set [2], the IC50 was 5.5 µM. The inhibition in data set [3] stood at 24%. Besides, the EC50 in data set [4] came to 9.8 µM. In addition, the CC50 with HeLa was more than 50 µM. Besides, the selectivity ratio in data set [5] was more than 5.1.

Turning to `O=C(O)/C(O)=C/C(=O)c1cn(Cc2ccc(F)c(Cl)c2)c2ccccc2c1=O`, the IC50 in data set [1] was 21 µM; in data set [2] it was 0.19 µM. The inhibition in data set [3] worked out at 25%. For the same compound, the EC50 in data set [4] is more than 50 µM.

In the case of `CCOC(=O)/C(O)=C/C(=O)c1cn(Cc2cccc(OC)c2)c2ccccc2c1=O`, the half-maximal inhibitory concentration (IC50) in data set [1] is more than 333 µM; in data set [2], 16 µM. Further, the inhibition in data set [3] turned out to be 4.9%. In data set [4], the EC50 came to 8.5 µM. In the data set on HeLa, it took 44 µM to reach half-maximal cytotoxicity (CC50). Besides, in data set [5], the selectivity ratio amounted to 5.2.

As to `CCOC(=O)/C(O)=C/C(=O)c1cn(Cc2ccc(Cl)cc2)c2ccccc2c1=O`, the IC50 in data set [1] and in data set [2] was more than 37 µM in each case. Also, the inhibition in data set [3] amounted to 16.1%. Moreover, the EC50 in data set [4] is more than 50 µM.

Take `CCOC(=O)/C(O)=C/C(=O)c1cn(Cc2ccc3ccccc3c2)c2ccccc2c1=O`: the IC50 in data set [1] is more than 333 µM; in data set [2], 32 µM. Moreover, the inhibition in data set [3] was determined as 29.7%. In data set [4], the EC50 was more than 50 µM.

In the case of `CCOC(=O)/C(O)=C/C(=O)c1cn(Cc2cccc(F)c2)c2ccccc2c1=O` [RDS-1624], the figures for the IC50 in data set [1] and in data set [2] were more than 12.3 µM and 4.9 µM, respectively. The inhibition in data set [3] is -9.4%. For the same compound, the EC50 in data set [4] was 1.7 µM. The compound also yielded a CC50 with HeLa of more than 50 µM. Besides, the selectivity ratio in data set [5] is more than 29.4.

Regarding `CCOC(=O)/C(O)=C/C(=O)c1cn(Cc2ccccc2F)c2cc(Cl)ccc2c1=O`, the inhibition in data set [3] was 2.8%. Also, the 50% effective concentration (EC50) in data set [4] is 11 µM. Moreover, the CC50 in the data set on HeLa was more than 50 µM. For the same compound, the selectivity ratio in data set [5] was more than 4.5.

For `CCOC(=O)/C(O)=C/C(=O)c1cn(Cc2ccc(F)c(Cl)c2)c2c(Cl)cccc2c1=O`, the IC50 in data set [1] is more than 333 µM; in data set [2], 25.1 µM. Besides, the inhibition in data set [3] is 24%. For the same compound, the EC50 in data set [4] is more than 50 µM.

`O=C(O)/C(O)=C/C(=O)c1cn(Cc2ccncc2)c2ccccc2c1=O`: the IC50 in data set [1] is more than 1000 µM; in data set [2] it was 16 µM. Further, the inhibition in data set [3] was -2.6%. In data set [4], the EC50 is more than 50 µM.

Take `CCOC(=O)/C(O)=C/C(=O)c1cn(Cc2ccc(F)cc2F)c2ccccc2c1=O`: in data set [2], the IC50 was determined as 2.2 µM. For the same compound, the inhibition in data set [3] turned out to be 3%. The EC50 in data set [4] is 0.58 µM. Besides, the CC50 with HeLa was more than 50 µM. The selectivity ratio in data set [5] is more than 86.2.

As to `COc1cccc(Cn2cc(C(=O)/C=C(\O)C(=O)O)c(=O)c3ccccc32)c1` [RDS-2161], the figures for the IC50 in data set [1] and in data set [2] were more than 4.1 µM and 0.14 µM, respectively. Further, the inhibition in data set [3] worked out at 1.9%. The EC50 in data set [4] was more than 50 µM.

In the case of `O=C(O)/C(O)=C/C(=O)c1cn(Cc2ccccc2)c2ccccc2c1=O`, the IC50 in data set [1] stood at 4 µM; in data set [2], 0.034 µM. The inhibition in data set [3] was 9.6%. In addition, in data set [4], the EC50 was determined as 15.5 µM. Further, the CC50 in the data set on HeLa is more than 50 µM.

As for `O=C(O)/C(O)=C/C(=O)c1cn(Cc2ccc(F)cc2)c2cc(Cl)c(Cl)cc2c1=O`, the IC50 in data set [1] is more than 50 µM.

As for `CCOC(=O)/C(O)=C/C(=O)c1cn(Cc2ccc([N+](=O)[O-])cc2)c2ccccc2c1=O`, the half-maximal inhibitory concentration (IC50) in data set [1] and in data set [2] was more than 37 µM throughout. For the same compound, the inhibition in data set [3] was 31.9%. Further, in data set [4], the EC50 was more than 50 µM.

With `CCOC(=O)/C(O)=C/C(=O)c1cn(Cc2ccc3ccccc3n2)c2ccccc2c1=O`, the results for the IC50 in data set [1] and in data set [2] were more than 1000 µM and 3.5 µM, respectively. In addition, the inhibition in data set [3] was 4.4%. For the same compound, in data set [4], the EC50 is more than 50 µM.

In data set [2], `CCOC(=O)/C(O)=C/C(=O)c1cn(Cc2cc(F)cc(F)c2)c2ccccc2c1=O` had an IC50 of 11 µM. Further, the inhibition in data set [3] came to 24%. In addition, the EC50 in data set [4] came out at 32.4 µM. The CC50 in the data set on HeLa is more than 50 µM. For the same compound, the selectivity ratio in data set [5] was more than 1.5.

`Cc1nnc(C(=O)NC(C)(C)c2nc(C(=O)NCc3ccc(F)cc3)c(O)c(=O)n2C)o1` displayed a CC50 with HeLa of more than 50 µM.

For `O=C(O)/C(O)=C/C(=O)c1cn(CCCCc2ccccc2)c2ccccc2c1=O`, the IC50 is more than 333 µM in data set [1] and less than 0.45 µM in data set [2]. Besides, the inhibition in data set [3] came to 33%. Further, the EC50 in data set [4] is more than 50 µM.

`CCOC(=O)/C(O)=C/C(=O)c1cn(Cc2cc(C)cc(C)c2)c2ccccc2c1=O`: the IC50 in data set [2] is 1.3 µM. Also, in data set [3], the inhibition came out at 21%. Also, the EC50 in data set [4] was more than 50 µM.

Consider `O=C(O)/C(O)=C/C(=O)c1cn(Cc2ccc(F)c(Cl)c2)c2c(Cl)cccc2c1=O`, for which the IC50 in data set [1] was found to be 9.8 µM; in data set [2] it was 0.096 µM. Moreover, the inhibition in data set [3] came to 16%. Besides, the EC50 in data set [4] was 50 µM.

Consider `CCOC(=O)/C(O)=C/C(=O)c1cn(Cc2ccncc2)c2ccccc2c1=O`, for which the 50% inhibitory concentration (IC50) in data set [1] is more than 333 µM; in data set [2] it was 14 µM. Besides, the inhibition in data set [3] was -5.6%. For the same compound, the EC50 in data set [4] was more than 50 µM.
